According to article PMC3703767 (Virology, 2008):

What was measured:
MNV-1 = assay: Mouse norovirus PPMO inhibition assay in RAW264.7 cells; type: cell-based, murine norovirus
In short: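 RAW264.7 cells (2×10^5/well) were seeded and incubated overnight, then rinsed and exposed 4 h to test compound in plain DMEM (8 replicate wells). They were rinsed again and infected with MNV-1.CW1 for 2 h at 37 °C, then kept 3 days at 37 °C. Wells were formalin-fixed and stained with crystal violet; methanol-eluted stain was read at A570. Variants used fixed compound with 10-fold virus dilutions (20–2×10^5 PFU/well), or 1.25–80 μM compound with 2×10^4 PFU/well. % lysis = ([treated]−[treated+infected])/[treated]×100.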

[1] = test system: Hu/NoV/GI.1/Norwalk virus/1968/US 5′ ORF1 sequence; assay: Luciferase reporter assay, Norwalk leader; type: biochemical, human norovirus; conditions: target with 1 mismatch to Noro 1.1; luciferase signal
In short: (§1)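 In vitro translation in nuclease-treated rabbit reticulocyte lysate. The target 5′-end leader sits upstream of firefly luciferase; RNA is T7-transcribed from NotI-cut plasmid (1 nM final). Test compound is added at 0.01–83 μM final, and reactions run 75 min at 37 °C, then are chilled on ice. Percent inhibition is calculated from luciferase signal versus no-compound reaction. Each assay was run at least twice, by two investigators in separate labs.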

[2] = test system: Laboratory variant 1 5′ ORF1 sequence; assay: Luciferase reporter assay, Laboratory variant 1 leader; type: biochemical
In short: as §1

[3] = test system: Laboratory variant 2 5′ ORF1 sequence; assay: Luciferase reporter assay, Laboratory variant 2 leader; type: biochemical
In short: as §1

[4] = test system: Hu/NoV/GI.2/Southampton/1991/UK 5′ ORF1 sequence; assay: Luciferase reporter assay, Southampton leader; type: biochemical, human norovirus; conditions: target with 0 mismatches to Noro 1.1; luciferase signal
In short: as §1

[5] = test system: Bo/NoV/GIII.1/Jena/1998/DEU 5′ ORF1 sequence; assay: Luciferase reporter assay, Jena bovine norovirus leader; type: biochemical
In short: as §1

[6] = test system: Hu/NoV/GII.4/CN3050/1998/USA 5′ ORF1 sequence; assay: Luciferase reporter assay, CN3050 leader; type: biochemical, human norovirus
In short: as §1

[7] = test system: Hu/No.V/GII.4/Lordsdale/1993/UK 5′ ORF1 sequence; assay: Luciferase reporter assay, Lordsdale leader; type: biochemical, human norovirus
In short: as §1

[8] = test system: Hu/NoV/GII.12/CN2753/1998/USA 5′ ORF1 sequence; assay: Luciferase reporter assay, CN2753 leader; type: biochemical, human norovirus; conditions: target with 2 mismatches to Noro 1.1; luciferase signal
In short: as §1

[9] = test system: Norwalk virus replicon in HG23 cells; assay: Norwalk virus RNA in replicon-bearing HG23 cells; type: cell-based; conditions: 16 μM, quantitative real-time RT-PCR, data not shown
In short: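 HG23 replicon cells were electroporated with 16 μM test compound and incubated 5 days at 37 °C. Replicon RNA in treated and untreated cells was then quantified by single-step real-time RT-PCR with a standard curve in each run. Cycling: 45 °C 30 min, 95 °C 10 min, then 45 cycles of 95 °C 30 s, 50 °C 1 min, 72 °C 30 s.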

[10] = test system: Hu/NoV/GI.6/WUG1/2000/JP 5′ ORF1 sequence; assay: Luciferase reporter assay, WUG1 leader; type: biochemical, human norovirus; conditions: target with 1 mismatch to Noro 1.1; luciferase signal
In short: as §1

[11] = test system: Laboratory variant 3 5′ ORF1 sequence; assay: Luciferase reporter assay, Laboratory variant 3 leader; type: biochemical
In short: as §1

[12] = test system: Norwalk virus replicon in HG23 cells; assay: PMO inhibition of norovirus protein expression in replicon cell line HG23; type: cell-based; conditions: 16 μM, 5-day incubation, immunofluorescence
In short: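 HG23 cells (Huh-7-derived Norwalk replicon line, DMEM/10% FBS/0.25 mg/ml neomycin) received 16 μM unconjugated morpholino by nucleofection (solution L, program A020). A total of 2×10^6 cells were seeded and incubated 5 days at 37 °C. Cells were then fixed in ice-cold methanol and analysed by immunofluorescence with guinea pig antisera against Norwalk VP1 and RdRP.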

[13] = target with 6 mismatches to Noro 1.1, luciferase signal

Q: Which “effectiveness in inhibiting viral replication” value (MNV-1; 20 μM PPMO, 2 × 10^4 PFU/well MNV-1) does the source give for CGCAGAAGATGGCGTTGCCATCCTC [PPMO C] here?
A: 70%

Q: What about the “maximal dose of MNV-1 inhibited” value (MNV-1; PPMO C 80 μM, MNV-1 20 to 2 × 10^5 PFU/well, 8 replicates) of the same sequence?
A: up to 2 × 10^5 PFU

Q: With CGTTGCCATCCTCATTTCAC [PPMO B] as the sequence, how does the “dose of MNV-1 whose replication is completely inhibited” value (MNV-1; PPMO B 20 μM, MNV-1 20 to 2 × 10^5 PFU/well, 8 replicates) read?
A: 2 × 10^3 PFU

Q: Which “Outcome of in vitro assay” value [1] does the source give for CGACGCCATCATCATTCAC [Noro 1.1] here?
A: Inhibition (Inhibition defined as > 60% reduction of protein synthesis, as defined by luciferase signal.)

Q: What about the “inhibition of translation” value ([2]; LabVar 1, 4 nucleotide changes) of the same sequence?
A: less efficiently

Q: What about the “Outcome of in vitro assay” value ([2]; target with 4 mismatches to Noro 1.1, luciferase signal) of the same sequence?
A: Inhibition (Inhibition defined as > 60% reduction of protein synthesis, as defined by luciferase signal.)

Q: What about the “inhibition of translation” value ([3]; LabVar 2, 5 nucleotide changes) of the same sequence?
A: less efficiently

Q: What about the “Outcome of in vitro assay” value ([3]; target with 5 mismatches to Noro 1.1, luciferase signal) of the same sequence?
A: Inhibition (Inhibition defined as > 60% reduction of protein synthesis, as defined by luciferase signal.)

Q: And the “Outcome of in vitro assay” value [4]?
A: Inhibition (Inhibition defined as > 60% reduction of protein synthesis, as defined by luciferase signal.)

Q: And the maximal inhibition achieved ([5]; range of concentrations tested, 0.01 to 83 μM)?
A: ≤ 57%

Q: And the “Outcome of in vitro assay” value [5, 13]?
A: No inhibition

Q: What about the “inhibition of translation achieved” value ([6]; GII.4 variant) of the same sequence?
A: 100%

Q: What about the “Outcome of in vitro assay” value ([6]; target with 3 mismatches to Noro 1.1, luciferase signal) of the same sequence?
A: Inhibition (Inhibition defined as > 60% reduction of protein synthesis, as defined by luciferase signal.)

Q: What about the “inhibition of translation achieved” value ([7]; GII.4 variant) of the same sequence?
A: 100%

Q: And the “Outcome of in vitro assay” value ([7]; target with 2 mismatches to Noro 1.1, luciferase signal)?
A: Inhibition (Inhibition defined as > 60% reduction of protein synthesis, as defined by luciferase signal.)

Q: And the “Outcome of in vitro assay” value [8]?
A: Inhibition (Inhibition defined as > 60% reduction of protein synthesis, as defined by luciferase signal.)

Q: What about the “Norwalk virus RNA level” value [9] of the same sequence?
A: did not see a significant reduction in RNA

Q: And the “Outcome of in vitro assay” value [10]?
A: Inhibition (Inhibition defined as > 60% reduction of protein synthesis, as defined by luciferase signal.)

Q: What about the “inhibition of translation” value ([11]; LabVar3, 6 nucleotide differences, data not shown) of the same sequence?
A: completely failed to inhibit translation

Q: And the “Outcome of in vitro assay” value [11, 13]?
A: No inhibition

Q: And the “Norwalk virus protein translation in HG23 cells” value [12]?
A: effectively inhibited norovirus protein translation
